Measured values published in ChEMBL document CHEMBL1155246, “Synthesis, antioxidant properties and radioprotective effects of new benzothiazoles and thiadiazoles” (Bioorg Med Chem, 2009).

What was measured:
[1] = system: Radical scavenging activity; assay: Antioxidant activity assessed as DPPH free radical scavenging activity by UV spectroscopic method; assay type: functional
[2] = Antioxidant activity assessed as ABTS free radical scavenging activity by radical cation discoloration assay; assay type: functional
Outline: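 ABTS radical cation made by mixing aqueous 7.0 mM ABTS with potassium persulfate to 3.5 mM final and holding overnight in the dark. It was diluted with ethanol to an initial A734 of 0.70 at 30 °C. Test compound was added at several concentrations. Absorbance at 734 nm was read at 0, 0.5 and 1 min, then every 5 min to steady state. IC50 was taken as the concentration giving 50% reduction of the radical cation.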

Mus musculus [3] = assay: Radioprotective activity against gamma radiation-induced toxicity in B6D2F1 mouse assessed as survival at 400 mg/kg, ip administered 15 mins before 8.8 Gy irradiation measured after 30 days; assay type: functional; details: B6D2F1, light or radiation study, route intraperitoneal
[4] = Acute toxicity in Swiss CD1 mouse assessed as lethality after 48 hrs; assay type: organism-based; details: in vivo
Outline: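 Male six-week-old Swiss CD1 mice; compound given intraperitoneally at different concentrations; deaths counted at 48 h to derive LD50tox/48H, the concentration killing 50% of animals.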

Mus musculus [5] = assay: Radioprotective activity against gamma radiation-induced toxicity in Swiss CD1 mouse assessed as survival at 400 mg/kg, ip administered 90 mins before 10.2 Gy irradiation measured after 30 days; assay type: functional; details: Swiss CD1, light or radiation study, route intraperitoneal
Outline: (§1)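 Male six-week-old Swiss CD1 mice, 10 per group; compound in Mygliol 812 given ip (20 ml/kg) at maximum tolerated dose (1/2 LD50tox/48H) 90 min before 60Co gamma irradiation (300 mGy/min) at 8.2 Gy (LD99.9/30days) or 10.2 Gy; survival percentage at day 30.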

Mus musculus [6] = assay: Radioprotective activity against gamma radiation-induced toxicity in B6D2F1 mouse assessed as survival at 400 mg/kg, ip administered 15 mins before 10.8 Gy irradiation measured after 30 days; assay type: functional; details: B6D2F1, light or radiation study, route intraperitoneal
Mus musculus [7] = assay: Radioprotective activity against gamma radiation-induced toxicity in Swiss CD1 mouse assessed as survival at 400 mg/kg, ip administered 90 mins before 8.2 Gy irradiation measured after 30 days; assay type: functional; details: Swiss CD1, light or radiation study, route intraperitoneal; outline: as §1
Mus musculus [8] = assay: Radioprotective activity against gamma radiation-induced toxicity in Swiss CD1 mouse assessed as survival at 308 mg/kg, ip administered 90 mins before 10.2 Gy irradiation measured after 30 days; assay type: functional; details: Swiss CD1, light or radiation study, route intraperitoneal; outline: as §1
Mus musculus [9] = assay: Radioprotective activity against gamma radiation-induced toxicity in Swiss CD1 mouse assessed as survival at 308 mg/kg, ip administered 90 mins before 8.2 Gy irradiation measured after 30 days; assay type: functional; details: Swiss CD1, light or radiation study, route intraperitoneal; outline: as §1
Mus musculus [10] = assay: Radioprotective activity against gamma radiation-induced toxicity in Swiss CD1 mouse assessed as survival at 349 mg/kg, ip administered 90 mins before 10.2 Gy irradiation measured after 30 days; assay type: functional; details: Swiss CD1, light or radiation study, route intraperitoneal; outline: as §1
Mus musculus [11] = assay: Radioprotective activity against gamma radiation-induced toxicity in Swiss CD1 mouse assessed as survival at 349 mg/kg, ip administered 90 mins before 8.2 Gy irradiation measured after 30 days; assay type: functional; details: Swiss CD1, light or radiation study, route intraperitoneal; outline: as §1
Mus musculus [12] = assay: Radioprotective activity against gamma radiation-induced toxicity in Swiss CD1 mouse assessed as survival at 480 mg/kg, ip administered 90 mins before 8.2 Gy irradiation measured after 30 days; assay type: functional; details: Swiss CD1, light or radiation study, route intraperitoneal; outline: as §1
Mus musculus [13] = assay: Radioprotective activity against gamma radiation-induced toxicity in Swiss CD1 mouse assessed as survival at 480 mg/kg, ip administered 90 mins before 10.2 Gy irradiation measured after 30 days; assay type: functional; details: Swiss CD1, light or radiation study, route intraperitoneal; outline: as §1
Mus musculus [14] = assay: Radioprotective activity against gamma radiation-induced toxicity in B6D2F1 mouse assessed as survival at 480 mg/kg, ip administered 15 mins before 8.8 Gy irradiation measured after 30 days; assay type: functional; details: B6D2F1, light or radiation study, route intraperitoneal
Mus musculus [15] = assay: Radioprotective activity against gamma radiation-induced toxicity in B6D2F1 mouse assessed as survival at 240 mg/kg, ip administered 15 mins before 8.8 Gy irradiation measured after 30 days; assay type: functional; details: B6D2F1, light or radiation study, route intraperitoneal
Mus musculus [16] = assay: Radioprotective activity against gamma radiation-induced toxicity in Swiss CD1 mouse assessed as survival at 368 mg/kg, ip administered 90 mins before 8.2 Gy irradiation measured after 30 days; assay type: functional; details: Swiss CD1, light or radiation study, route intraperitoneal; outline: as §1
Mus musculus [17] = assay: Radioprotective activity against gamma radiation-induced toxicity in Swiss CD1 mouse assessed as survival at 368 mg/kg, ip administered 90 mins before 10.2 Gy irradiation measured after 30 days; assay type: functional; details: Swiss CD1, light or radiation study, route intraperitoneal; outline: as §1
Mus musculus [18] = assay: Radioprotective activity against gamma radiation-induced toxicity in B6D2F1 mouse assessed as survival at 260 mg/kg, ip administered 15 mins before 10.8 Gy irradiation measured after 30 days; assay type: functional; details: B6D2F1, light or radiation study, route intraperitoneal
Mus musculus [19] = assay: Radioprotective activity against gamma radiation-induced toxicity in Swiss CD1 mouse assessed as survival at 260 mg/kg, ip administered 90 mins before 10.2 Gy irradiation measured after 30 days; assay type: functional; details: Swiss CD1, light or radiation study, route intraperitoneal; outline: as §1
Mus musculus [20] = assay: Radioprotective activity against gamma radiation-induced toxicity in B6D2F1 mouse assessed as survival at 260 mg/kg, ip administered 15 mins before 8.8 Gy irradiation measured after 30 days; assay type: functional; details: B6D2F1, light or radiation study, route intraperitoneal
Mus musculus [21] = assay: Radioprotective activity against gamma radiation-induced toxicity in Swiss CD1 mouse assessed as survival at 260 mg/kg, ip administered 90 mins before 8.2 Gy irradiation measured after 30 days; assay type: functional; details: Swiss CD1, light or radiation study, route intraperitoneal; outline: as §1
Mus musculus [22] = assay: Radioprotective activity against gamma radiation-induced toxicity in Swiss CD1 mouse assessed as survival at 340 mg/kg, ip administered 90 mins before 10.2 Gy irradiation measured after 30 days; assay type: functional; details: Swiss CD1, light or radiation study, route intraperitoneal; outline: as §1
Mus musculus [23] = assay: Radioprotective activity against gamma radiation-induced toxicity in Swiss CD1 mouse assessed as survival at 340 mg/kg, ip administered 90 mins before 8.2 Gy irradiation measured after 30 days; assay type: functional; details: Swiss CD1, light or radiation study, route intraperitoneal; outline: as §1

Row | Compound | IC50 [1] [µM] | IC50 ([2]; read-out: IC50) [µM] | also measured
1 | CCSc1nn(CCO)c(=N)s1 | 3500 | – | –
2 | CCOc1ccc2nc(N)sc2c1 | > 4000 | – | –
3 | CCc1nn(CCSS(=O)(=O)O)c(=N)s1 | – | 51.9 | –
4 | Cc1ccc2c(c1)sc(=N)n2CCO | > 4000 | – | –
5 | CCc1nn(CCSP(=O)(O)O)c(=N)s1 | – | 90.3 | –
6 | N=c1sc2ccccc2n1CCSS(=O)(=O)O | – | – | IC50 [2]: ND(Insoluble)
7 | Cc1ccc2c(c1)sc(=N)n2CCSS(=O)(=O)O | – | – | IC50 [2]: ND(Insoluble)
8 | N[C@@H](CCC(=O)N[C@@H](CS)C(=O)NCC(=O)O)C(=O)O [GLUTATHIONE] | 96 | – | –
9 | CCc1nnc(N)s1 | > 4000 | – | –
10 | CCc1nn(CCO)c(=N)s1 | 2400 | – | –
11 | CCSc1nn(CCSS(=O)(=O)O)c(=N)s1 | – | 8.32 | –
12 | CCC(=O)Nc1nc2ccccc2s1 | > 4000 | – | –
13 | NCCCNCCSP(=O)(O)O [AMIFOSTINE] | 100 | – | survival at 400 mg/kg (Mus musculus [3]): 100%; LD50 at 48 h [4]: 800 mg/kg; survival at 400 mg/kg (Mus musculus [5]): 20%; survival at 400 mg/kg (Mus musculus [6]): 60%; survival at 400 mg/kg (Mus musculus [7]): 50%
14 | N=c1sc2ccccc2n1CCO | > 4000 | – | –
15 | CCSc1nn(CCSP(=O)(O)O)c(=N)s1 | – | 76.9 | –
16 | Cc1ccc2nc(NCCS)sc2c1 | 3170 | 4040 | –

Row | Compound | IC50 [1] [µM] | IC50 ([2]; read-out: IC50) [µM] | also measured
17 | CCSc1nnc(NC(=O)CC)s1 | > 4000 | – | –
18 | Cc1c(C)c2c(c(C)c1O)CCC(C)(C(=O)O)O2 (stereo not drawn) [TROLOX] | 34 | – | –
19 | CCOc1ccc2nc(S)sc2c1 | 46 | 88.4 | –
20 | CCSc1nnc(N)s1 | > 4000 | – | –
21 | SCCNc1nc2ccccc2s1 | 1390 | 1520 | survival at 308 mg/kg (Mus musculus [8]): 0%; LD50 at 48 h [4]: > 616 mg/kg; survival at 308 mg/kg (Mus musculus [9]): 60%
22 | CCSc1nnc(S)s1 | 53 | 23.1 | survival at 349 mg/kg (Mus musculus [10]): 0%; LD50 at 48 h [4]: 698 mg/kg; survival at 349 mg/kg (Mus musculus [11]): 0%
23 | Sc1nc2ccccc2s1 [2-MERCAPTOBENZOTHIAZOLE] | 92 | 79.8 | survival at 480 mg/kg (Mus musculus [12]): 60%; survival at 480 mg/kg (Mus musculus [13]): 0%; LD50 at 48 h [4]: > 960 mg/kg; survival at 480 mg/kg (Mus musculus [14]): 100%; survival at 240 mg/kg (Mus musculus [15]): 90%
24 | CCSc1nnc(NCCS)s1 | 110 | 390 | survival at 368 mg/kg (Mus musculus [16]): 0%; survival at 368 mg/kg (Mus musculus [17]): 0%; LD50 at 48 h [4]: > 736 mg/kg
25 | CCC(=O)Nc1nc2ccc(C)cc2s1 | > 4000 | – | –
26 | CCOc1ccc2c(c1)sc(=N)n2CCO | 1400 | – | –
27 | Cc1ccc2nc(S)sc2c1 | 91 | 76.7 | survival at 260 mg/kg (Mus musculus [18]): 0%; survival at 260 mg/kg (Mus musculus [19]): 0%; LD50 at 48 h [4]: > 520 mg/kg; survival at 260 mg/kg (Mus musculus [20]): 100%; survival at 260 mg/kg (Mus musculus [21]): 80%
28 | CCc1nnc(S)s1 | 84 | 21.3 | survival at 340 mg/kg (Mus musculus [22]): 0%; LD50 at 48 h [4]: > 680 mg/kg; survival at 340 mg/kg (Mus musculus [23]): 30%
29 | CCOc1ccc2c(c1)sc(=N)n2CCSS(=O)(=O)O | – | – | IC50 [2]: ND(Insoluble)
30 | CCC(=O)Nc1nnc(CC)s1 | > 4000 | – | –
31 | O=C1O[C@H]([C@@H](O)CO)C(O)=C1O [ASCORBIC ACID] | 20 | 46.5 | –
32 | CCOc1ccc2nc(NC(=O)CC)sc2c1 | > 4000 | – | –
